Assay results pooled from the literature.
Lines come from different studies, so protocols differ.
Target: Carbonic anhydrase 2 (CA2, Homo sapiens, UniProt P00918)
Read-out: enzyme activity
Mode: inhibitor
Method: absorbance

SMILES | pH | IC50
OCCOCCN1CCN(C(c2ccccc2)c2ccc(Cl)cc2)CC1 (centres unmarked) | pH 7.4 | 18200 nM
OC1CCN(c2ccc(/C=N/NC(=S)NCCc3ccccc3)cc2)CC1 |  | 641 nM
CN1CCN(c2nc(-c3cc4cc(Br)ccc4oc3=O)cs2)CC1 |  | 4120 nM
Cc1cccc(C)c1NC(=S)N/N=C/c1ccc(N2CCC(O)CC2)cc1 |  | 424 nM
CS(=O)(=O)Nc1ccc(Nc2nc(-c3cc4cc(Br)ccc4oc3=O)cs2)cc1Oc1ccccc1 |  | 380 nM
NS(=O)(=O)c1ccc(-c2ccc(Nc3ccc(F)c(Cl)c3)cc2)cc1 |  | 380 nM
OC1CCN(c2ccc(/C=N/NC(=S)NC3CCCCC3)cc2)CC1 |  | 465 nM
CC1=C(/C=C/C(C)=C/C=C/C(C)=C\C(=O)O)C(C)(C)CCC1 | pH 7.4 | 10900 nM
NS(=O)(=O)c1ccc(-c2ccc(Nc3ccc(Cl)cc3)cc2)cc1 |  | 2110 nM
NS(=O)(=O)c1cccc(Nc2nc(-c3cc4cc(Br)ccc4oc3=O)cs2)c1 |  | 680 nM
C[C@H]1c2cccc(O)c2C(=O)C2=C(O)[C@]3(O)C(=O)C(C(N)=O)=C(O)[C@@H](N(C)C)[C@@H]3[C@@H](O)[C@@H]21 | pH 7.4 | 14200 nM
